Results as given in ChEMBL document CHEMBL1268932, “Discovery and SAR of a series of 4,6-diamino-1,3,5-triazin-2-ol as novel non-nucleoside reverse transcriptase inhibitors of HIV-1” (Bioorg Med Chem Lett, 2010).

Tests used:
[1] = Cmax in rat at 4 mg/kg, po; format: ADME, organism-based; design: dose 4 mg/kg, route oral; conditions: in vivo
Outline: (§1)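 Rats dosed orally at 4 mg/kg and intravenously at 2 mg/kg. Plasma parameters were Cmax and AUC, plus t1/2, Vdss and clearance after the IV dose. Apparent oral bioavailability was derived from both routes.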

[2] = Clearance in rat at 4 mg/kg, po or 2 mg/kg, iv; format: ADME, organism-based; conditions: in vivo; outline: as §1
[3] = Volume of distribution at steady state in rat at 4 mg/kg, po or 2 mg/kg, iv; format: ADME, organism-based; conditions: in vivo, read-out: Vdss; outline: as §1
[4] = Oral bioavailability in rat at 4 mg/kg, po; format: ADME, organism-based; conditions: in vivo; outline: as §1
[5] = AUC in rat at 4 mg/kg, po or 2 mg/kg, iv; format: ADME, organism-based; conditions: plasma; outline: as §1
[6] = target: Human immunodeficiency virus type 1 reverse transcriptase (Human immunodeficiency virus 1, UniProt Q72547, V106A); experiment: Inhibition of HIV1 reverse transcriptase V106A mutant
[7] = test system: Human immunodeficiency virus 1; experiment: Antiviral activity against wild type HIV1 assessed as inhibition of virus-induced cytopathic effect by cell based assay; format: functional, organism-based
Outline: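 Cell-based cytoprotection assay. The endpoint is EC50, the concentration giving 50% inhibition of the virus-induced cytopathic effect. Virus and cells were either HIV-1RF in CEM-SS cells or HIV-1IIIB in MT-4 cells.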

[8] = test system: Human immunodeficiency virus 1; experiment: Antiviral activity against wild type HIV1 NL4-3 infected in human CEM-SS cells assessed as inhibition of virus-induced cytopathic effect; format: functional, organism-based; conditions: Human immunodeficiency virus 1, NL4-3, CEM-SS
[9] = test system: Human immunodeficiency virus 1; experiment: Antiviral activity against HIV1 NL4-3 containing reverse transcriptase K103N mutation infected in human CEM-SS cells assessed as inhibition of virus-induced cytopathic effect; format: functional, organism-based; conditions: Human immunodeficiency virus 1, NL4-3, CEM-SS
[10] = test system: Human immunodeficiency virus 1; experiment: Antiviral activity against HIV1 NL4-3 containing reverse transcriptase Y181C mutation infected in human CEM-SS cells assessed as inhibition of virus-induced cytopathic effect; format: functional, organism-based; conditions: Human immunodeficiency virus 1, NL4-3, CEM-SS
[11] = target: Human immunodeficiency virus type 1 reverse transcriptase (Human immunodeficiency virus 1, UniProt Q72547, L100I); experiment: Inhibition of HIV1 reverse transcriptase L100I mutant
[12] = target: Human immunodeficiency virus type 1 reverse transcriptase (Human immunodeficiency virus 1, UniProt Q72547); experiment: Inhibition of wild type HIV1 reverse transcriptase
[13] = Half life in rat at 2 mg/kg, iv; format: ADME, organism-based; design: dose 2 mg/kg, route intravenous; conditions: in vivo; outline: as §1
[14] = Toxicity in human CEM-SS cells; format: cell-based; conditions: read-out: TC50 (the source's name)
[15] = target: Human immunodeficiency virus type 1 reverse transcriptase (Human immunodeficiency virus 1, UniProt Q72547, Y188L); experiment: Inhibition of HIV1 reverse transcriptase Y188L mutant

Structure (SMILES)	EC50 [7]	IC50 [12]	also measured
CN(Cc1ccc2occc2c1)c1nc(O)nc(Nc2c(F)cccc2-c2ccccc2)n1	5 nM	8 nM	Cmax [1]: 3.8 µM; clearance [2]: 5.17 mL/min/kg; Vd [3]: 0.35 L/kg; bioavailability [4]: 38%; AUC [5]: 12.5 µM·h; IC50 [6]: 9100 nM; EC50 [8]: 6 nM; EC50 [9]: > 1000 nM; EC50 [10]: 100 nM; IC50 [11]: 47 nM; half-life [13]: 1.45 h; CC50 [14]: > 1000 nM; IC50 [15]: 6100 nM
CN(Cc1ccc2occc2c1)c1nc(O)nc(Nc2c(F)cc(F)cc2-c2ccccc2)n1	10 nM	70 nM	–
Cc1cccc(-c2ccoc2)c1Nc1nc(O)nc(N(C)Cc2ccc3occc3c2)n1	7 nM	80 nM	–
Cc1cccc(-c2ccccc2)c1Nc1nc(O)nc(N(C)Cc2ccc3c(c2)CCO3)n1	3 nM	55 nM	Cmax [1]: 6.1 µM; clearance [2]: 4.5 mL/min/kg; Vd [3]: 0.32 L/kg; bioavailability [4]: 44%; AUC [5]: 15.6 µM·h; IC50 [6]: 36700 nM; EC50 [8]: 6 nM; EC50 [9]: > 1000 nM; EC50 [10]: 200 nM; IC50 [11]: 70 nM; half-life [13]: 1.4 h; CC50 [14]: > 1000 nM; IC50 [15]: 9500 nM
Cc1cccc(-c2ccccc2)c1Nc1nc(O)nc(N(C)Cc2ccc3c(c2)OCO3)n1	130 nM	90 nM	–
Cc1cccc(-c2ccccc2)c1Oc1nc(O)nc(NCc2ccc3occc3c2)n1	12600 nM	9700 nM	–
Cc1cccc(-c2ccccc2)c1Nc1nc(O)nc(OCc2ccc3occc3c2)n1	4000 nM	23600 nM	–
Cc1cccc(-c2ccccc2)c1Oc1nc(N)nc(NCc2ccc3occc3c2)n1	> 50000 nM	> 100000 nM	–
Fc1cccc(-c2ccccc2)c1Nc1nc(Cl)nc(NCc2ccc3occc3c2)n1	–	> 100000 nM	–
COc1nc(NCc2ccc3occc3c2)nc(Nc2c(C)cccc2-c2ccccc2)n1	3000 nM	2570 nM	–
Oc1nc(NCc2ccc3cc[nH]c3c2)nc(Nc2ccccc2-c2ccccc2)n1	7200 nM	3500 nM	–
Oc1nc(NCc2ccc3cc[nH]c3c2)nc(Nc2cccc(Br)c2)n1	> 10000 nM	40000 nM	–
Oc1nc(NCc2ccc3cc[nH]c3c2)nc(Nc2cccc(Oc3ccccc3)c2)n1	> 10000 nM	> 100000 nM	–
Cc1cccc(-c2ccccc2)c1Nc1nc(O)nc(NCc2ccc3cc[nH]c3c2)n1	900 nM	500 nM	–
CC(C)(Nc1nc(O)nc(Nc2c(F)cccc2-c2ccccc2)n1)c1ccc2c(c1)OCO2	–	> 100000 nM	–
Cc1cccc(-c2ccccc2)c1Nc1nc(O)nc(NCc2ccc3c(ccn3S(C)(=O)=O)c2)n1	> 10000 nM	> 100000 nM	–
Cc1cccc(-c2ccccc2)c1Nc1nc(O)nc(NCc2ccc3c(c2)OCCCO3)n1	2800 nM	4400 nM	–
Cc1cccc(-c2ccccc2)c1Nc1nc(O)nc(NCc2ccc3occc3c2)n1	200 nM	70 nM	–
Oc1nc(NCc2ccc3occc3c2)nc(Nc2c(F)cccc2-c2ccccc2)n1	400 nM	90 nM	–
Cc1cccc(-c2ccccc2)c1N(C)c1nc(O)nc(NCc2ccc3occc3c2)n1	1500 nM	5100 nM	–
CN(Cc1ccc2occc2c1)c1nc(O)nc(Nc2ccccc2N2CCOCC2)n1	–	4100 nM	–
CCN(Cc1ccc2occc2c1)c1nc(O)nc(Nc2c(F)cccc2-c2ccccc2)n1	–	> 100000 nM	–
Cc1cccc(-c2ccccc2)c1Nc1nc(O)nc(N(C)Cc2ccc3occc3c2)n1	120 nM	83 nM	–
O=C1Nc2ccc(Cl)cc2[C@@](C#CC2CC2)(C(F)(F)F)O1 [EFAVIRENZ]	–	–	EC50 [9]: > 1000 nM; EC50 [10]: 5 nM; CC50 [14]: > 1000 nM
Cc1ccnc2c1NC(=O)c1cccnc1N2C1CC1 [NEVIRAPINE]	–	–	EC50 [8]: 200 nM; EC50 [9]: > 1000 nM; EC50 [10]: > 1000 nM; CC50 [14]: > 1000 nM
